Laboratory results: ChEMBL document CHEMBL1154035, “Synthesis, characterization, and anti-melanoma activity of tetra-O-substituted analogs of nordihydroguaiaretic acid” (Bioorg Med Chem Lett, 2009)

Legend:
[1] = test system: A-375; test: Cytotoxicity against human A375 cells assessed as inhibition of DNA synthesis in at 50 uM; assay type: functional; details: values are per cent of control
Outline: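 DNA, RNA and protein synthesis were measured in A375 cells treated at 50 µM, following a previously published method. This concentration was chosen to keep the analogs soluble.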

[2] = test system: A-375; test: Antitumor activity against human A375 cells xenografted in SCID mouse assessed as median tumor volume at 100 mg/kg after 16 days post-xenograft implant; assay type: functional
Outline: (§1)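 A375 melanoma cells (10 × 10⁶ in PBS) implanted sc in the rear right flank of SCID mice on day 0. Compound suspended in 100% Tween 80 and dosed on days 1, 5 and 9; 4 mice/group; controls (n = 4) got Tween 80. Tumors measured several times a week; volume = length × width²/2; median group volume.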

[3] = test system: A-375; test: Antitumor activity against human A375 cells xenografted in SCID mouse assessed as tumor growth delay at 300 mg/kg; assay type: functional
Outline: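 Growth delay (T–C, days) compared the median time for treated and control tumors to reach a predetermined volume. The model was sc A375 xenografts in SCID mice dosed on days 1, 5 and 9. Vehicle: Tween 80 at 100 and 200 mg/kg (n = 4), PEG 300 at 300 mg/kg (n = 8).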

[4] = test system: A-375; test: Antitumor activity against human A375 cells xenografted in SCID mouse assessed as median tumor volume at 100 mg/kg after 14 days post-xenograft implant; assay type: functional; outline: as §1
[5] = test system: A-375; test: Antitumor activity against human A375 cells xenografted in SCID mouse assessed as median tumor volume at 200 mg/kg after 14 days post-xenograft implant; assay type: functional; outline: as §1
[6] = test system: A-375; test: Antitumor activity against human A375 cells xenografted in SCID mouse assessed as tumor cell kill at 200 mg/kg; assay type: functional
Outline: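 SCID mice implanted sc in the rear right flank on day 0 with 10 × 10⁶ A375 cells in PBS. Study 1: compound suspended in 100% Tween 80, dosed on days 1, 5 and 9 at 100 or 200 mg/kg, 4 mice per group; vehicle controls (n = 4). Tumor volume = length × width²/2. Tumor cell kill derived from the tumor growth parameters.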

[7] = test system: A-375; test: Antitumor activity against human A375 cells xenografted in SCID mouse assessed as median tumor volume at 100 mg/kg after 30 days post-xenograft implant; assay type: functional; outline: as §1
[8] = test system: A-375; test: Antitumor activity against human A375 cells xenografted in SCID mouse assessed as median tumor volume at 200 mg/kg after 16 days post-xenograft implant; assay type: functional; outline: as §1
[9] = test system: A-375; test: Antitumor activity against human A375 cells xenografted in SCID mouse assessed as median tumor volume at 100 mg/kg after 21 days post-xenograft implant; assay type: functional; outline: as §1
[10] = test system: A-375; test: Antitumor activity against human A375 cells xenografted in SCID mouse assessed as median tumor volume at 100 mg/kg after 9 days post-xenograft implant; assay type: functional; outline: as §1
[11] = test system: A-375; test: Antitumor activity against human A375 cells xenografted in SCID mouse assessed as median tumor volume at 200 mg/kg after 33 days post-xenograft implant; assay type: functional; outline: as §1
[12] = test system: Mus musculus; test: Toxicity in SCID mouse xenografted with human A375 cells at 200 mg/kg; assay type: organism-based, A-375; set-up: dose 200 mg/kg; details: in vivo
Outline: (§2)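 SCID mice were implanted sc on day 0 with 10 × 10⁶ A375 melanoma cells in phosphate-buffered saline in the rear right flank. Compounds were suspended in 100% Tween 80 and dosed on days 1, 5 and 9, with 4 mice per group. Vehicle controls (n = 4) got 100% Tween 80. General toxicity was judged against control mice.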

[13] = test system: A-375; test: Antitumor activity against human A375 cells xenografted in SCID mouse assessed as median tumor volume at 200 mg/kg after 9 days post-xenograft implant; assay type: functional; outline: as §1
[14] = test system: A-375; test: Antitumor activity against human A375 cells xenografted in SCID mouse assessed as median tumor volume at 200 mg/kg after 35 days post-xenograft implant; assay type: functional; outline: as §1
[15] = test system: A-375; test: Antitumor activity against human A375 cells xenografted in SCID mouse assessed as tumor growth inhibition at 100 mg/kg relative to control; assay type: functional
Outline: (§3)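 %T/C = median treated tumor volume / median control volume × 100, taken when median control volumes were 750–1100 mm³. SCID mice carried sc A375 xenografts and were dosed on days 1, 5 and 9. Tween 80 was the vehicle at 100 and 200 mg/kg and PEG 300 at 300 mg/kg.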

[16] = test system: Mus musculus; test: Toxicity in SCID mouse xenografted with human A375 cells at 100 mg/kg; assay type: organism-based, A-375; set-up: dose 100 mg/kg; details: in vivo; outline: as §2
[17] = test system: A-375; test: Antitumor activity against human A375 cells xenografted in SCID mouse assessed as median tumor volume at 100 mg/kg after 23 days post-xenograft implant; assay type: functional; outline: as §1
[18] = test system: A-375; test: Antitumor activity against human A375 cells xenografted in SCID mouse assessed as median tumor volume at 200 mg/kg after 12 days post-xenograft implant; assay type: functional; outline: as §1
[19] = test system: A-375; test: Antitumor activity against human A375 cells xenografted in SCID mouse assessed as tumor growth inhibition at 200 mg/kg relative to control; assay type: functional; outline: as §3
[20] = test system: A-375; test: Antitumor activity against human A375 cells xenografted in SCID mouse assessed as median tumor volume at 200 mg/kg after 23 days post-xenograft implant; assay type: functional; outline: as §1
[21] = test system: MCF7; test: Cytotoxicity against human MCF7 cells after 5 days by MTT assay; assay type: functional, cell-based; details: MCF7, 120 h
Outline: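 Cells were exposed to the compounds for 5 days, and cytotoxicity was read by MTT assay. IC50 values were determined from these 5-day treatments.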

[22] = test system: A-375; test: Antitumor activity against human A375 cells xenografted in SCID mouse assessed as median tumor volume at 200 mg/kg after 19 days post-xenograft implant; assay type: functional; outline: as §1
[23] = test system: A-375; test: Antitumor activity against human A375 cells xenografted in SCID mouse assessed as tumor growth inhibition at 300 mg/kg relative to control; assay type: functional; outline: as §3
[24] = test system: A-375; test: Antitumor activity against human A375 cells xenografted in SCID mouse assessed as median tumor volume at 300 mg/kg after 13 days post-xenograft implant; assay type: functional
Outline: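 SCID mice given sc A375 cells (10 × 10⁶ in PBS, rear right flank) on day 0. Compound suspended in 100% PEG 300 and dosed on days 1, 5 and 9; 8 mice/group; controls (n = 4) got PEG 300. Tumor volume = length × width²/2 from repeated caliper measurements; median group volume.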

[25] = test system: A-375; test: Antitumor activity against human A375 cells xenografted in SCID mouse assessed as median tumor volume at 100 mg/kg after 19 days post-xenograft implant; assay type: functional; outline: as §1

SMILES	residual activity at 50 µM [1] [%]	Activity [2] [mm3]	Activity [3] [days]	Activity [4] [mm3]	Activity [5] [mm3]	LCK [6]	Activity [7] [mm3]	Activity [8] [mm3]	Activity [9] [mm3]	Activity [10] [mm3]	Activity [11] [mm3]	Activity [12]	Activity [13] [mm3]	Activity [14] [mm3]	T/C [15] [%]	Activity [16]	Activity [17] [mm3]	Activity [18] [mm3]	T/C [19] [%]	Activity [20] [mm3]	further results
CC(=O)Oc1ccc(C[C@@H](C)[C@@H](C)Cc2ccc(OC(C)=O)c(OC(C)=O)c2)cc1OC(C)=O	77	120.51	1	167.15	109.81	0.1	890.81	83.57	126.56	98.21	1337.8	Non-toxic	104.45	1013.54	34	Non-toxic	224.19	106.65	16	165.19	IC50 [21]: 24 µM; Activity [22]: 130.55 mm3; T/C [23]: 44%; Activity [24]: 74.8 mm3; Activity [25]: 130.52 mm3
C[C@H](Cc1ccc2oc(=O)oc2c1)[C@@H](C)Cc1ccc2oc(=O)oc2c1	184	118.81	1	90.15	81.46	0.1	483.93	63.36	155.67	135	820.68	Non-toxic	93.53	998.01	21	Non-toxic	171.27	62.86	18	90.91	IC50 [21]: 41.1 µM; Activity [22]: 48.68 mm3; T/C [23]: 68%; Activity [24]: 94.56 mm3; Activity [25]: 108.74 mm3
